Hits are enriched below; roughly 2.9% of the tested compounds scored in any of these assays.
Arrestin-AP2 inh: inhibitors of beta-arrestin/AP2 binding, primary screen, biochemical, GPCR trafficking, flow cytometry. beta-arrestin 1 C-terminal peptide binding to AP2 beta2-adaptin appendage (human). FITC-arrestin peptide / GST-AP2 beads; AP2 beta2 appendage carries R879A mutation. inhibition, % at 10 µM. actives 0.31% (n = 340,000);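 active = inhibition above a set limit, near 3 SD of compounds lacking own fluorescence, cut at about 54% in these data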;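 also: plate controls were DMSO wells for no effect and 5 µM unlabelled arrestin peptide for full effect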
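test system = AP2 appendage R879A on GSH beads | buffer or medium = PBS plus Tween 20 (0.05%) and BSA (0.1%) | incubation = 12 min plus 1 h, RT | detection = bead flow cytometry, FITC channel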
ADAM10 inh: human ADAM10 inhibitors, primary screen, biochemical, QFRET, HTS | recombinant ADAM10, EDANS/DABCYL FRET peptide cleavage, 3 h | inhibition, % at 7 µM | actives 0.62% (n = 370,000) | AID 720582, 2013;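 active = inhibition above a per-campaign cutoff equal to the mean of compounds falling between control-based bounds plus 3 SD, cut at about 20% in these data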;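 also: 0% = DMSO wells while the 100% control is not disclosed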
NRP1-CendR mod: modulators of CendR peptide binding to NRP-1, primary screen, biochemical, fluorescence polarization, uHTS; AID 602438, 2012; actives 0.85% (n = 360,000); inhibition, % at 25 µM; FAM-RPARPAR peptide binding to NRP-1;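 active = inhibition or corrected inhibition above about 18%, plus a signal ratio from 0.5 to 1.5, limit read from the data, passing the limit was not always enough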
CaV13 FRET inh: Disruptors of the CACNA1D IQ motif to Ca2+-dependent inactivation inhibitor domain association, primary screening, Förster resonance energy transfer in intact living …. HEK cells, CFP/YFP FRET ICDI-IQ, plate reader, 10 min; percent FRET-ratio fall versus neutral wells. inhibition, % at 12.3 µM. actives 0.098% (n = 340,000);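 active = mean replicate inhibition of at least 30% and at least 1% of replicates passing that level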;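 also: 0% = median of the neutral control wells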
ADAM17 inh: ADAM17 inhibitors, primary screen, biochemical, QFRET; Disintegrin and metalloproteinase domain-containing protein 17 (Homo sapiens), P78536; recombinant ADAM17, EDANS/DABCYL FRET peptide cleavage; inhibition, % at 6.95 µM; actives 0.83% (n = 370,000); AID 720648, 2013;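 active = inhibition above the mean of compounds lying between control limits plus 3 SD, set per campaign, cut at about 8.5% in these data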;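 also: 0% = DMSO-only wells as the low control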
Target sequence (P78536 215-824 limits assumed): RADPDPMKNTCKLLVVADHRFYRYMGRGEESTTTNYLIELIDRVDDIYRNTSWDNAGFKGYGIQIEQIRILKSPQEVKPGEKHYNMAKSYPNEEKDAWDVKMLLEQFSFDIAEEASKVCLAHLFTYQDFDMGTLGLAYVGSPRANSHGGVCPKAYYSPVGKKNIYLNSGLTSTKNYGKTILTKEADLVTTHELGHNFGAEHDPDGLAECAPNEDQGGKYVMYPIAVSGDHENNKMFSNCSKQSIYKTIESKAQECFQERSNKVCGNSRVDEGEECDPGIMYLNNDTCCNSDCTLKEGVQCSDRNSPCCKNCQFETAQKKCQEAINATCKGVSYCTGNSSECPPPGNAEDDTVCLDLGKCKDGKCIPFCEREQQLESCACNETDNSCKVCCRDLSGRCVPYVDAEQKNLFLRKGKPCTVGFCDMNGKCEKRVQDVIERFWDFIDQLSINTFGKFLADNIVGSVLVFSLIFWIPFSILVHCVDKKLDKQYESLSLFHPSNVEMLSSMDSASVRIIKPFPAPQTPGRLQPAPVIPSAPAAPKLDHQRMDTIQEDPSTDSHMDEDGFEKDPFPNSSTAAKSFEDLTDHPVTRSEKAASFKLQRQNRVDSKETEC
FAS-TE inh: FAS thioesterase domain inhibitors, primary screen, biochemical, fluorescence intensity, uHTS | Fatty acid synthase (Homo sapiens), P49327 | recombinant FAS-TE, OMFH fluorogenic substrate, fluorescence endpoint | inhibition, % at 15 µM | actives 0.67% (n = 360,000) | AID 602261, 2012;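 active = compounds whose normalised, plate-corrected inhibition of enzyme fluorescence in the single-dose primary screen is 50% or more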;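 also: 0% = DMSO with enzyme and 100% = substrate without enzyme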
Active calls of the source: *; i = inactive; nt = no result shown; + = active, no number.

SMILES	Arrestin-AP2 inh	ADAM10 inh	NRP1-CendR mod	CaV13 FRET inh	ADAM17 inh	FAS-TE inh
O=C(Cc1ccc(Br)cc1)N1CCN(c2ccc(F)cc2)CC1	-9.8	4.1	22.8*	nt	-1.0	2.0
COC(=O)[C@H](Cc1ccccc1)NP(=O)(OC)[C@@H](C)NC(=O)OCc1ccccc1 (stereo not given in full)	nt	4.1	nt	nt	-1.5	nt
CC(=O)Nc1ccc(Nc2nc(C)c([N+](=O)[O-])c(N(C)c3ccccc3)n2)cc1	8.4	6.5	3.5	6.4	2.2	15.2
O=S1(=O)CCOC[C@H](Cc2ccccc2)N1Cc1ccc(Cl)cc1	8.7	1.6	29.2*	-5.6	-0.5	13.3
COc1ccc(NC(=O)Nc2ccc3c(c2)C(=O)N([C@H](C)CO)C[C@H](C)[C@@H](CN(C)C(=O)Nc2ccc(OC)cc2)O3)cc1	3.3	-7.0	-3.3	-3.2	-2.1	-5.4
CC1CCC(=NNS(=O)(=O)c2ccc([N+](=O)[O-])cc2)CC1 (stereo not given)	-1.3	-17.5	12.7	-2.2	-3.9	58.0*
COc1ccccc1NC(=O)c1ccc(C)c(S(=O)(=O)N2CCCCC2)c1	-2.4	14.4	-4.2	-4.8	6.8	19.3
CCOC(=O)c1ccc(NC(=O)C2CC3CCC2C3)cc1 (stereo not given)	-14.0	6.8	13.2	-4.6	0.9	11.9
CC(C)CN1C(=O)[C@@]2(CC(=O)N(C)C2c2ccccc2)c2cc(-n3cc(CN(C)C)nn3)ccc21 (stereo not given in full)	nt	-12.9	nt	nt	0.4	nt
CCNC(=O)C1(C)CCCN(Cc2ccccc2-c2ccccc2)C1 (stereo not given)	nt	-0.1	22.7*	-11.8	-1.4	-7.6
Cc1cccc(C)c1-n1nnnc1C(c1cccs1)N1CCN(C/C=C/c2ccccc2)CC1 (stereo not given)	nt	1.5	12.5	-3.7	0.1	29.2
COc1ccc(Cn2nnnc2C(CC(C)C)N2CCC(C(N)=O)CC2)cc1 (stereo not given)	3.0	-6.2	0.9	43.4*	-1.8	-2.3
CC(CN1CCOCC1)OC(=O)c1ccc2c(c1)OCCO2 (stereo not given)	6.7	5.9	27.4*	-5.9	-1.9	-5.2
O=C(N/N=C/c1cc(Br)c(O)c(Br)c1O)c1ccc2c(c1)OCCO2	10.1	-63.8	-38.2	-4.7	-24.7	8.1
O=C(Nc1cccc(C(F)(F)F)c1)C1Cc2c(-c3ccc(Cl)cc3)ccnc2O1 (stereo not given)	nt	16.2	-4.3	-5.1	7.0	29.7
CC(C)CC1O[C@@H](C)[C@@H]2CN3CCc4c([nH]c5ccccc45)[C@@H]3C[C@@H]2N1C (stereo not given in full)	nt	-43.8	nt	-4.2	-12.2	nt
CCOC(=O)C(C(=O)NCc1ccc(F)cc1)c1ncc(C(F)(F)F)cc1Cl (stereo not given)	-0.3	-2.6	24.7*	-0.2	-1.0	23.0
Cc1cccc(C(=O)NC(NCc2ccco2)C(Cl)(Cl)Cl)c1 (stereo not given)	10.9	-2.5	-17.5	nt	-5.0	7.4
N/C(=N\N=C\c1cccc([N+](=O)[O-])c1)c1nonc1N	42.2	5.0	14.4	-4.7	2.9	0.1
Cc1ccc(NC(=O)[C@H](CC(C)C)NC(=O)[C@@H]2Cc3ccccc3CN2)cc1	-13.8	-1.3	21.2*	-5.8	-3.5	2.4
CCCOc1ccc(C2C(C(=O)OC)=CN(CCOC)C=C2C(=O)OC)cc1	-9.6	i	27.9*	-3.6	i	-1.0
COc1ccc(N2CCN(CCCNC(=O)Cn3c(=O)c4cccn4c4c(C)ccnc43)CC2)cc1	nt	9.1	nt	nt	-2.4	nt
C#CCOCCOCCOCCNc1nc(N2CCN(C(=O)CCCCCCCCCCNC(=O)[C@H]([C@@H](C)CC)n3cc(CCCCN=C(N)N)nn3)CC2)nc(N2CCN(C(=O)CCCCCCCCCCNC(=O)[C@H](CO)n3cc(CCCCCN)nn3)CC2)n1	-1.4	nt	28.1*	nt	nt	-47.0
CCC1(c2ccccc2)NC(=O)N(CC(=O)Nc2ccccc2C(=O)N2CCCCC2)C1=O (stereo not given)	-9.6	-0.2	21.0*	-3.1	-1.8	-9.2
O=S(=O)(NCc1ccc(F)cc1)c1ccc(-n2cccn2)cc1	-3.2	6.1	21.2*	-2.6	1.3	-1.6
SMILES	Arrestin-AP2 inh	ADAM10 inh	NRP1-CendR mod	CaV13 FRET inh	ADAM17 inh	FAS-TE inh
Oc1c(Cl)cc(Cl)cc1/C=N/Nc1ncc(Br)cn1	16.9	-9.0	38.1*	-4.8	-4.2	8.6
C=C1CCN([C@@H](CC(C)C)C(=O)NN2CCOCC2)S(=O)(=O)c2ccccc21	4.4	-4.0	20.5	-10.6	-2.5	-11.7
COC(=O)Oc1ccc(/C=N/NC(=O)CN(c2ccccc2Br)S(C)(=O)=O)cc1OC	-11.1	3.6	23.4*	0.8	-2.4	0.4
Cc1ccc(Cn2cc(COC(=O)N3CCCC3)nn2)cc1	nt	-5.0	nt	nt	-1.4	nt
COC(=O)CCC(=O)OC1(C)C(=O)C=C2C=C(C3CC3)N(c3ccccc3)C=C2C1=O (stereo not given)	25.6	-30.9	12.8	-5.9	-14.3	-1.6
CN(Cc1ccccc1F)C(=O)C1CCC(CNS(=O)(=O)c2cccc3cccnc23)CC1 (stereo not given)	nt	-14.0	nt	nt	-0.7	nt
COc1ccccc1N(CC(=O)NCCSCc1ccccc1)S(=O)(=O)c1ccc(C)cc1	-22.2	7.0	18.6*	-6.5	0.1	27.7
Oc1ccc(C[C@H]2CN([C@@H](Cc3ccccc3)CN3CCCC3CN3C(=S)NC[C@@H]3Cc3ccccc3)C(=S)N2CC2CCCCC2)cc1 (stereo not given in full)	nt	3.5	-4.5	-6.4	-0.3	-101.6
Cc1ccc(NC(=O)c2cccc(Cl)c2)nc1	2.2	-0.5	24.9*	-6.6	-4.9	-3.2
CCS(=O)(=O)c1nc(S(=O)(=O)c2ccc(Cl)cc2)c(N2CCOCC2)s1	-23.0	0.4	35.0*	-2.3	-2.1	8.4
CNC(=O)C1CC(=O)N(c2ccc(OCC(=O)Nc3ccc(OC)cc3)cc2)C1 (stereo not given)	14.1	2.3	1.4	-2.9	3.0	-5.8
CNC(=O)c1[nH]cnc1C(=O)NCC(=O)OC(C)(C)C	31.7	-3.4	11.7	-9.6	-5.8	-8.7
COc1cccc(OCC(=O)NNC(=S)Nc2ccc(Cl)cc2Cl)c1	-1.3	-2.5	23.8*	-0.5	0.6	3.8
O=C(C1=C[C@H](c2ccc(C(F)(F)F)cc2)C[C@H](OCCCCO)O1)N1CCN(Cc2ccc3c(c2)OCO3)CC1	30.9	14.4	28.8*	-9.0	4.7	9.9
Cc1cccc(NS(=O)(=O)c2ccc(C(=O)N3CCN(c4ccccc4O)CC3)cc2)c1C	21.5	9.9	11.7	nt	6.0	2.9
CNC(=O)C(C)Sc1ccc(S(=O)(=O)N2CCOCC2)cn1 (stereo not given)	-15.0	-10.8	21.5*	-5.5	-3.9	-9.0
C[C@@H]1CN([C@@H](C)CO)C(=O)CCCn2nncc2CO[C@@H]1CN(C)C(=O)Nc1ccc(C(C)(C)C)cc1	nt	0.5	-0.6	-6.6	-1.8	-4.9
COc1cc(-c2cnc3c(NC=O)cc(-c4ccccc4Cl)cn23)cc(OC)c1OC	nt	-6.1	-12.2	-4.8	-2.6	13.3
